Converted amounts (≈) assume the structure as drawn. The source made the active and inactive calls. The rule behind the calls is not given here.
Legend:
[1] = Thermodynamic solubility at pH 6.5; type: physicochemical; conditions: buffer
[2] = Plasma concentration in Calu-6 cells xenografted nude mouse PK/PD model at 75 mg/kg, po bid for 5 days measured 4 hrs post last dose relative to untreated control; type: ADME, organism-based; parameters: dose 75 mg/kg, route oral
Procedure, shortened: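 Calu-6 tumor-bearing mice were dosed orally 75 mg/kg BID for five doses. Plasma was sampled 4 h after the last dose, at the same time as tumor harvest. Compound was given as free base or HCl salt, suspended in a methylcellulose/Tween or Labrafil-based vehicle.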

Cytochrome P450 3A4 = Cytochrome P450 3A4 (Homo sapiens, UniProt P08684); assay: Inhibition of CYP3A4; type: ADME
Cytochrome P450 3A4, sequence (P08684 whole entry): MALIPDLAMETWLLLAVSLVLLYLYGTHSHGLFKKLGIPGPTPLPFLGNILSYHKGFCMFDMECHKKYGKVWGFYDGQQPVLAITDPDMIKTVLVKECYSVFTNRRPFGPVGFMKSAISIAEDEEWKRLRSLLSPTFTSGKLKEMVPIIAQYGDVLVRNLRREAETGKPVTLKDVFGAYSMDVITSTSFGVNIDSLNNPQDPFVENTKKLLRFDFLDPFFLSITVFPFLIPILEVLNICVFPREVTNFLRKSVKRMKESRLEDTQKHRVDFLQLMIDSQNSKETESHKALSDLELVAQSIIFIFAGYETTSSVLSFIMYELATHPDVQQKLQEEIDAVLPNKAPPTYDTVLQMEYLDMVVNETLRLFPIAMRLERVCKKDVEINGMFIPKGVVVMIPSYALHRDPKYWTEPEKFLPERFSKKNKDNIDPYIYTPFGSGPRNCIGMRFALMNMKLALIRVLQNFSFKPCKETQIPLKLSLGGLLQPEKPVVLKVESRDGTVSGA

[3] = Volume of distribution at steady state in rat at 5 mg/kg, po or 1 mg/kg, iv; type: ADME, organism-based; conditions: in vivo, read-out: Vdss
Procedure, shortened: (§1)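 Male rats received the TFA salt as a solution. The IV dose was 1 mg/kg in 80% PEG or in 5% DMSO/5% cremophor. The oral dose was 5 mg/kg in 60–80% PEG.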

Mus musculus [4] = assay: Inhibition of Hedgehog signaling in Calu-6 cells xenografted nude mouse PK/PD model assessed as reduction in Gli1 mRNA expression at 75 mg/kg, po bid for 5 doses measured 4 hrs post last dose relative to untreated control; conditions: Calu-6, po
[5] = Thermodynamic solubility at pH 1.0; type: physicochemical; conditions: buffer
[6] = Inhibition of Hedgehog signaling in mouse S12 cells assessed as reduction in receptor-mediated Gli1 mRNA expression by reporter gene assay; type: cell-based
[7] = Clearance in rat at 5 mg/kg, po or 1 mg/kg, iv; type: ADME, organism-based; conditions: in vivo; procedure, shortened: as §1
Mus musculus [8] = assay: Volume of distribution in Calu-6 cells xenografted nude mouse PK/PD model at 75 mg/kg, po bid for 5 days measured 4 hrs post last dose relative to untreated control; type: ADME, organism-based; parameters: dose 75 mg/kg, route oral; conditions: in vivo
Cytochrome P450 2C9 = Cytochrome P450 2C9 (Homo sapiens, UniProt P11712); assay: Inhibition of CYP2C9; type: ADME
Cytochrome P450 2C9, sequence (P11712 whole entry): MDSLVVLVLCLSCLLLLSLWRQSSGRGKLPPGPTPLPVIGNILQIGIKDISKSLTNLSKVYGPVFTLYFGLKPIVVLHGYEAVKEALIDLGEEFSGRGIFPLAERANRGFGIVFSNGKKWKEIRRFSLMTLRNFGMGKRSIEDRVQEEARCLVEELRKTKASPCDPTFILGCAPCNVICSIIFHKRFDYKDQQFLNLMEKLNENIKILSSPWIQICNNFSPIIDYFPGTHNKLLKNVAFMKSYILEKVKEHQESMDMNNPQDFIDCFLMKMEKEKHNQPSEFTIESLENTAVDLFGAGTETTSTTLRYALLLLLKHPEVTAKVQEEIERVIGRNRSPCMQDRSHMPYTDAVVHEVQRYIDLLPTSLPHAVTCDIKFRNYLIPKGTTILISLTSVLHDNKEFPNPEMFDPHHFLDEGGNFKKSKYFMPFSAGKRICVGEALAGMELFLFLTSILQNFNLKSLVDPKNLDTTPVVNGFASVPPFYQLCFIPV

[9] = Inhibition of Hedgehog signaling in human HEPM cells assessed as reduction in receptor-mediated Gli1 mRNA expression by reporter gene assay; type: cell-based
Mus musculus [10] = assay: Inhibition of Hedgehog signaling in Calu-6 cells xenografted nude mouse PK/PD model assessed as reduction in Gli1 mRNA expression at 25 mg/kg, po bid for 5 days measured 4 hrs post last dose relative to untreated control; type: functional
[11] = Plasma concentration in Calu-6 cells xenografted nude mouse PK/PD model at 25 mg/kg, po bid for 5 days measured 6 hrs post last dose relative to untreated control; type: ADME, organism-based; parameters: dose 25 mg/kg, route oral
Mus musculus [12] = assay: Antitumor activity in mouse medulloblastoma allograft model harboring tumors with activating mutations in Hh pathway (Ptch+/-) assessed as complete regression of tumor volume at 5 mg/kg, po bid; type: functional, organism-based; parameters: dose 5 mg/kg
Procedure, shortened: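 Spontaneous medulloblastomas from Ptch+/- mice passaged subcutaneously in nude mice. Once tumors were established, mice were dosed twice daily for 20 days at 5 mg/kg BID. Tumor volume was followed over time.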

Mus musculus [13] = assay: Inhibition of Hedgehog signaling in Calu-6 cells xenografted nude mouse PK/PD model assessed as reduction in Gli1 mRNA expression at 75 mg/kg, po bid for 5 days measured 4 hrs post last dose relative to untreated control; type: functional; conditions: Calu-6, po, in the assay text read “for 5 doses” for “for 5 days”
Procedure, shortened: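 Nude mice bearing established Calu-6 tumors got 75 mg/kg by oral gavage BID for five doses. Tumors were harvested 4 h after the last dose. Stromal (murine) Gli1 mRNA was measured and expressed relative to vehicle-treated tumors. Compound was given as free base or HCl salt, suspended in a methylcellulose/Tween or Labrafil-based formulation.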

Cc1ncn(-c2ccc(C(=O)Nc3ccc(Cl)c(-c4ccccn4)c3)c(C)n2)n1
solubility thermodynamic [1]: 6 µg/mL (≈ 14.8 µM) | concentration at 4 h [2]: 150 µM | IC50 (Cytochrome P450 3A4): > 20000 nM | Vd [3]: 0.24 L/kg | inhibition in vivo at 75 mg/kg (Mus musculus [4]): 50% | solubility thermodynamic [5]: 900 µg/mL (≈ 2220 µM) | IC50 [6]: 67 nM | clearance [7]: 0.7 mL/min/kg | Vd (Mus musculus [8]): 0.15 L/kg | IC50 (Cytochrome P450 2C9): > 20000 nM | IC50 [9]: 8 nM

O=C(NCc1ccccn1)c1ccc(C(=O)Nc2ccc(Cl)c(-c3ccccn3)c2)c(Cl)c1
solubility thermodynamic [1]: 3 µg/mL (≈ 6.28 µM) | IC50 (Cytochrome P450 3A4): > 20000 nM | solubility thermodynamic [5]: 4300 µg/mL (≈ 9010 µM) | inhibition in vivo at 25 mg/kg (Mus musculus [10]): 90% | IC50 [6]: 4 nM | clearance [7]: 6.7 mL/min/kg | concentration at 6 h [11]: 1.7 µM | inhibition (Mus musculus [12]): Active | IC50 (Cytochrome P450 2C9): 4500 nM | IC50 [9]: 0.4 nM

CCN1CCN(c2ccc(C(=O)Nc3ccc(Cl)c(-c4ccccn4)c3)c(C)n2)CC1
IC50 (Cytochrome P450 3A4): > 20000 nM | IC50 [6]: 160 nM | IC50 (Cytochrome P450 2C9): > 20000 nM | IC50 [9]: 5 nM

NS(=O)(=O)c1ccc(C(=O)Nc2ccc(Cl)c(-c3ccccn3)c2)c(Cl)c1
IC50 (Cytochrome P450 3A4): > 20000 nM | IC50 [6]: 35 nM | IC50 (Cytochrome P450 2C9): > 20000 nM | IC50 [9]: 5 nM

Cc1nc(NCCO)ccc1C(=O)Nc1ccc(Cl)c(-c2ccccn2)c1
IC50 (Cytochrome P450 3A4): > 20000 nM | IC50 [6]: 62 nM | IC50 (Cytochrome P450 2C9): > 20000 nM | IC50 [9]: 23 nM

Cc1nc(NCC(C)C)ccc1C(=O)Nc1ccc(Cl)c(-c2ccccn2)c1
IC50 (Cytochrome P450 3A4): 19000 nM | IC50 [6]: 53 nM | IC50 (Cytochrome P450 2C9): 500 nM | IC50 [9]: 14 nM

CS(=O)(=O)c1ccc(C(=O)Nc2ccc(Cl)c(-c3ccccn3)c2)c(Cl)c1 [VISMODEGIB]
solubility thermodynamic [1]: 10 µg/mL (≈ 23.7 µM) | IC50 (Cytochrome P450 3A4): > 20000 nM | solubility thermodynamic [5]: 3500 µg/mL (≈ 8310 µM) | IC50 [6]: 13 nM | clearance [7]: 3.7 mL/min/kg | IC50 (Cytochrome P450 2C9): > 20000 nM | IC50 [9]: 3 nM | inhibition in vivo at 75 mg/kg (Mus musculus [13]): 90%

O=C(Nc1ccc(Cl)c(-c2ccccn2)c1)c1ccc(-n2cncn2)nc1
solubility thermodynamic [1]: 8 µg/mL (≈ 21.2 µM) | IC50 (Cytochrome P450 3A4): 200 nM | Vd [3]: 1.4 L/kg | solubility thermodynamic [5]: 4000 µg/mL (≈ 10600 µM) | IC50 [6]: 47 nM | clearance [7]: 4 mL/min/kg | IC50 (Cytochrome P450 2C9): 200 nM | IC50 [9]: 8 nM

CS(=O)(=O)Nc1ccc(C(=O)Nc2ccc(Cl)c(-c3ccccn3)c2)c(Cl)c1
solubility thermodynamic [1]: 1 µg/mL (≈ 2.29 µM) | concentration at 4 h [2]: 2.2 µM | IC50 (Cytochrome P450 3A4): > 20000 nM | inhibition in vivo at 75 mg/kg (Mus musculus [4]): 25% | solubility thermodynamic [5]: 910 µg/mL (≈ 2090 µM) | IC50 [6]: 17 nM | clearance [7]: 2.4 mL/min/kg | IC50 (Cytochrome P450 2C9): 8000 nM | IC50 [9]: 2 nM

O=C(NCc1ccccc1)c1ccc(C(=O)Nc2ccc(Cl)c(-c3ccccn3)c2)c(Cl)c1
IC50 (Cytochrome P450 3A4): > 20000 nM | IC50 [6]: 7 nM | IC50 (Cytochrome P450 2C9): 1200 nM | IC50 [9]: 1 nM

CS(=O)(=O)Cc1ccc(C(=O)Nc2ccc(Cl)c(-c3ccccn3)c2)c(Cl)c1
solubility thermodynamic [1]: 3 µg/mL (≈ 6.89 µM) | concentration at 4 h [2]: 0.3 µM | IC50 (Cytochrome P450 3A4): > 20000 nM | solubility thermodynamic [5]: 110 µg/mL (≈ 253 µM) | IC50 [6]: 3 nM | clearance [7]: 5.5 mL/min/kg | IC50 (Cytochrome P450 2C9): 16000 nM | IC50 [9]: 1 nM | inhibition in vivo at 75 mg/kg (Mus musculus [13]): 0%

O=C(Nc1ccc(Cl)c(-c2ccccn2)c1)c1ccc(C(=O)N2CCS(=O)(=O)CC2)cc1Cl
solubility thermodynamic [1]: 60 µg/mL (≈ 119 µM) | IC50 (Cytochrome P450 3A4): > 20000 nM | solubility thermodynamic [5]: 4300 µg/mL (≈ 8530 µM) | IC50 [6]: 33 nM | clearance [7]: 35 mL/min/kg | IC50 (Cytochrome P450 2C9): 9000 nM | IC50 [9]: 5 nM

CC(=O)N1CCN(c2ccc(C(=O)Nc3ccc(Cl)c(-c4ccccn4)c3)c(C)n2)CC1
solubility thermodynamic [1]: 6 µg/mL (≈ 13.3 µM) | concentration at 4 h [2]: 22 µM | IC50 (Cytochrome P450 3A4): > 20000 nM | Vd [3]: 0.38 L/kg | solubility thermodynamic [5]: 3200 µg/mL (≈ 7110 µM) | IC50 [6]: 22 nM | clearance [7]: 2 mL/min/kg | IC50 (Cytochrome P450 2C9): 16000 nM | IC50 [9]: 5 nM | inhibition in vivo at 75 mg/kg (Mus musculus [13]): 80%

Cc1nc(C(F)(F)F)ccc1C(=O)Nc1ccc(Cl)c(-c2ccccn2)c1
solubility thermodynamic [1]: 2 µg/mL (≈ 5.1 µM) | concentration at 4 h [2]: 15 µM | IC50 (Cytochrome P450 3A4): > 20000 nM | Vd [3]: 0.95 L/kg | solubility thermodynamic [5]: 1000 µg/mL (≈ 2550 µM) | IC50 [6]: 42 nM | clearance [7]: 4.5 mL/min/kg | IC50 (Cytochrome P450 2C9): > 20000 nM | IC50 [9]: 15 nM | inhibition in vivo at 75 mg/kg (Mus musculus [13]): 40%

Reference: ChEMBL document CHEMBL1268916, “Second generation 2-pyridyl biphenyl amide inhibitors of the hedgehog pathway” (Bioorg Med Chem Lett, 2010)
